In ChEMBL document CHEMBL1142942, “Polybrominated diphenyl ethers from the Indonesian sponge Lamellodysidea herbacea” (J Nat Prod, 2007):
≈ marks a conversion by molar mass, not a printed value.

Experiments:
Bacillus subtilis [1] = assay: Antibacterial activity against Bacillus subtilis at 0.1ug/disk after 24 hrs by agar-plate diffusion assay; assay type: functional; settings: read-out: IZ
Procedure, shortened: (§1)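 Paper disks loaded with compound (acetone solution), 0.1 to 10 µg/disk, placed on agar plates inoculated with B. subtilis. Incubated 37 °C for 24 h, then read for zones of inhibition. All materials sterilized at 121 °C for 20 min before and after testing.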

Bacillus subtilis [2] = assay: Antibacterial activity against Bacillus subtilis at 1 ug/disk after 24 hrs by agar-plate diffusion assay; assay type: functional; settings: read-out: IZ; procedure, shortened: as §1
Bacillus subtilis [3] = assay: Antibacterial activity against Bacillus subtilis at 5 ug/disk after 24 hrs by agar-plate diffusion assay; assay type: functional; settings: read-out: IZ; procedure, shortened: as §1
Bacillus subtilis [4] = assay: Antibacterial activity against Bacillus subtilis at 10 ug/disk after 24 hrs by agar-plate diffusion assay; assay type: functional; settings: read-out: IZ; procedure, shortened: as §1
[5] = Cytotoxicity against rat NBT-T2 cells by MTT method; assay type: cell-based
Procedure, shortened: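 Rat bladder epithelial NBT-T2 cells exposed to compound. Viability read by MTT, and IC50 values derived from it.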

| SMILES | zone of inhibition at 0.1 µg/disc (Bacillus subtilis [1]) [mm] | zone of inhibition at 1 µg/disc (Bacillus subtilis [2]) [mm] | zone of inhibition at 5 µg/disc (Bacillus subtilis [3]) [mm] | zone of inhibition at 10 µg/disc (Bacillus subtilis [4]) [mm] | IC50 [5] [µg/mL] |
| --- | --- | --- | --- | --- | --- |
| Brc1cc(Br)c2c(c1)Oc1c(Br)c(Br)c(Br)c(Br)c1O2 | 7 | 12 | 13 | 14 | > 15 |
| COc1c(Br)cc(Br)cc1Oc1c(O)cc(Br)c(Br)c1Br | 6 | 9 | 10 | 10 | 2.8 (≈ 4.58 µM) |
| COc1c(Br)c(Br)cc(Br)c1Oc1cc(Br)cc(Br)c1O | 6 | 9 | 9 | 9 | – |
| Oc1ccc(Br)cc1Oc1cc(Br)cc(Br)c1O | 6 | 6 | 8 | 11 | > 15 |
| COc1cc(Br)cc(Br)c1Oc1cc(Br)cc(Br)c1OC | 0 | 0 | 0 | 0 | – |
| Oc1ccc(Br)cc1Oc1c(O)c(Br)cc(Br)c1Br | 7 | 8 | 16 | 17 | > 15 |
| Oc1ccc(Br)cc1Oc1c(O)ccc(Br)c1Br | 7 | 13 | 16 | 18 | > 15 |
| COc1c(Br)cc(Br)cc1Oc1ccc(Br)cc1Br | 0 | 0 | 0 | 0 | – |
| COc1cc(Br)c(Br)c(Br)c1Oc1cc(Br)cc(Br)c1O | 0 | 0 | 0 | 0 | – |
| COc1c(Br)cc(Br)cc1Oc1c(Br)ccc(Br)c1OC | 0 | 0 | 0 | 0 | – |
| COc1c(Br)cc(Br)cc1Oc1c(Br)cc(Br)c(Br)c1O | 6 | 11 | 14 | 14 | – |
| COc1c(Br)c(Br)c(Br)c(Br)c1Oc1cc(Br)cc(Br)c1O | 0 | 0 | 0 | 0 | – |
| Oc1ccccc1Oc1c(O)cc(Br)cc1Br | 6 | 8 | 10 | 14 | > 15 |
| COc1c(Br)cc(Br)cc1Oc1c(Br)c(Br)c(Br)c(Br)c1OC | 0 | 0 | 0 | 0 | – |
| Oc1cc(Br)c(Br)c(Br)c1Oc1cc(Br)cc(Br)c1O | 7 | 10 | 13 | 16 | > 15 |
| Oc1c(Br)cc(Br)cc1Oc1c(Br)cc(Br)c(Br)c1O | 0 | 7 | 8 | 10 | > 15 |
| COc1cc(Br)c(Br)c(Br)c1Oc1cc(Br)cc(Br)c1OC | 0 | 0 | 0 | 0 | – |
| COc1c(Br)cc(Br)c(Br)c1Oc1cc(Br)cc(Br)c1O | 6 | 7 | 10 | 13 | – |
| Oc1c(Br)cc(Br)cc1Oc1c(O)c(Br)c(Br)c(Br)c1Br | 6 | 7 | 12 | 12 | > 15 |
| COc1c(Br)cc(Br)cc1Oc1c(Br)cc(Br)c(Br)c1OC | 0 | 0 | 0 | 0 | – |
| COc1ccc(Br)cc1Oc1c(Br)c(Br)cc(Br)c1OC | 0 | 0 | 0 | 0 | – |
| COc1ccc(Br)cc1Oc1c(OC)ccc(Br)c1Br | 0 | 0 | 0 | 0 | – |
| Oc1cc(Br)cc(Br)c1Oc1cc(Br)cc(Br)c1O | 0 | 0 | 16 | 18 | > 15 |
| COc1c(Br)cc(Br)cc1Oc1c(O)c(Br)c(Br)c(Br)c1Br | 0 | 10 | 10 | 13 | > 15 |
| Oc1c(Br)cc(Br)cc1Oc1c(Br)ccc(Br)c1O | 7 | 13 | 20 | 20 | > 15 |
| Oc1c(Br)cccc1Oc1cc(Br)c(Br)c(Br)c1O | 0 | 0 | 8 | 13 | > 15 |
| Oc1cc(Br)ccc1Oc1cc(Br)cc(Br)c1O | 0 | 0 | 7 | 13 | 8.5 (≈ 19.4 µM) |
